{"source": "paper PMC5565762", "about": "(International Journal for Parasitology: Drugs and Drug …, 2017)", "key": {"Bloodstream T. b. brucei [1]": {"system": "Bloodstream T. b. brucei", "test": "Glucose consumption", "assay_type": "cell-based, Trypanosoma brucei brucei", "details": "compound at its EC50, 4 h", "method_in_brief": "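Bloodstream T. b. brucei were seeded at 5.3–5.8 × 10^6 parasites/mL in HMI-9 with 10% FBS (37 °C, 5% CO2). They were exposed for 4 h to test compound at a fixed concentration, or to suramin 78 nM, ebselen 5 μM, tri-thiazol 0.31 μM or 1% DMSO vehicle. Viable cells were counted in a Neubauer chamber, cells were spun down at 2000 g for 10 min, and supernatant glucose was measured on an analyzer. Consumption is given as g/L per million cells per hour; triplicates, SD.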"}, "Bloodstream T. b. brucei [2]": {"system": "Bloodstream T. b. brucei", "test": "Inhibition of glucose uptake", "assay_type": "cell-based, Trypanosoma brucei brucei", "details": "30 min"}, "[3]": {"system": "Bloodstream T. b. brucei (strain 427) cell line 449", "test": "Viability assay of bloodstream trypanosomes", "assay_type": "cell-based", "details": "Trypanosoma brucei, 24 h", "method_in_brief": "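Bloodstream parasites at 5 × 10^5 cells/mL in HMI-9 with 10% FBS received test compound (5 μM final; nifurtimox 15 μM) or 1% DMSO, in triplicate, for 24 h at 37 °C and 5% CO2. Cells were diluted into PBS with 1% glucose, stained with propidium iodide (2 μg/mL) and counted by flow cytometry. Viability is the % of the DMSO-control cell count. EC50 came from 7-point curves (triplicates) fitted to a sigmoidal Hill equation; SD.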"}, "[4]": {"system": "murine macrophages (cell line J774)", "test": "Viability assay of murine macrophages", "assay_type": "cell-based", "details": "murine macrophages vs T. b. brucei", "method_in_brief": "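J774 murine macrophages were grown in DMEM with 10% FBS, penicillin and streptomycin at 37 °C in 5% CO2. Cells were exposed to 7 concentrations of test compound, each in triplicate, for 24 h, and viability was measured with WST-1 reagent as % of DMSO-treated control. EC50 was derived by fitting a sigmoidal Hill equation; SD.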"}, "[5]": {"system": "redox biosensor hGrx-roGFP2 in bloodstream T. b. brucei", "test": "Intracellular redox changes in T. brucei redox reporter cell line", "assay_type": "cell-based, Trypanosoma brucei brucei", "details": "for oxidation of the biosensor: 4 h, 0.54 μM 13, 1.49 μM 15, 78 nM suramin, 25 μM menadione", "method_in_brief": "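The strain 427 line 449 bloodstream reporter line expresses hGrx-roGFP2, induced with 1 μg/mL oxytetracycline for 24 h. Parasites at 2 × 10^6/mL were treated for 4 h at 37 °C with test compound, 25 μM menadione, 78 nM suramin or 1% DMSO. A parallel sample then received 1 mM DTT for 15 min. Cells were stained with PI (2 μg/mL) and GFP (530/40 nm) was read on PI-negative cells by flow cytometry. Values are % biosensor reduction versus DMSO without DTT; triplicates, SD.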"}}}
{"smiles": "O=c1c2ccccc2[se]n1-c1ccccc1", "note": "[ebselen]", "values": [{"measurement": "reduction of glucose consumption vs vehicle", "setting": "Bloodstream T. b. brucei [1]", "result": 44, "unit": "%"}, {"measurement": "anti-proliferative activity with respect to the DMSO control", "setting": "Bloodstream T. b. brucei [1]; not statistically significant", "result": "some anti-proliferative activity"}]}
{"smiles": "O=C(CCc1ccc(O)cc1)c1c(O)cc(O)cc1O", "note": "[phloretin]", "values": [{"measurement": "reduction of glucose uptake", "setting": "Bloodstream T. b. brucei [2]; 500 μM", "result": 63, "unit": "%"}]}
{"smiles": "CC1CS(=O)(=O)CCN1/N=C/c1ccc([N+](=O)[O-])o1", "note": "(centres unmarked) [NFX, nifurtimox]", "values": [{"measurement": "EC50", "setting": "[3]; read-out: EC50 against T. b. brucei", "result": "~10", "unit": "µM"}, {"measurement": "viability at 15 µM", "setting": "[3]; read-out: Parasite survival", "result": "28.2 ± 5.5", "unit": "%"}, {"measurement": "selectivity index (SI)", "setting": "[4]", "result": "~10"}, {"measurement": "glucose uptake compared to vehicle treated cells", "setting": "Bloodstream T. b. brucei [2]; 5X EC50 (13 2.7 μM, 15 7.45 μM, nifurtimox 50 μM)", "result": "A similar outcome"}]}
{"smiles": "Cc1ccc(C(=O)Nc2ccc(S(=O)(=O)O)c3cc(S(=O)(=O)O)cc(S(=O)(=O)O)c23)cc1NC(=O)c1cccc(NC(=O)Nc2cccc(C(=O)Nc3cc(C(=O)Nc4ccc(S(=O)(=O)O)c5cc(S(=O)(=O)O)cc(S(=O)(=O)O)c45)ccc3C)c2)c1", "note": "[suramin]", "values": [{"measurement": "capacity to metabolize glucose compared to the control condition", "setting": "Bloodstream T. b. brucei [1]; vs DMSO", "result": "< 30", "unit": "%"}, {"measurement": "oxidation of the biosensor", "setting": "[5]", "result": "did not induce redox changes"}]}
{"smiles": "CC1=CC(=O)c2ccccc2C1=O", "note": "[menadione]", "values": [{"measurement": "oxidation of the biosensor", "setting": "[5]", "result": 60, "unit": "%"}, {"measurement": "reversal of biosensor oxidation by DTT", "setting": "[5]; after 4 h treatment, 15 min with 1 mM DTT", "result": "fully reversible"}]}
